Compound activity from PubChem BioAssay.
bCat nuc transl: beta-catenin nuclear translocation modulation; HeLa beta-catenin nuclear translocation, immunofluorescence imaging; nuclear translocation activity, % at 5 µM; 190,000 compounds, 0.3% hits;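 active = nuclear translocation activity above 50% at 5 µM, with a well cell count of 50 or more; inconclusive = wells under 50 cells across six images, flagged as toxic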;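 also: per-cell ratio of nuclear to cytoplasmic median beta-catenin stain intensity; plate controls were DMSO negative control for no effect and GSK-3 inhibitor IX positive control for full effect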
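Read-out: Nuclear/cytoplasmic beta-catenin signal ratio, % activation | Assay system: Human HeLa cell line | Times: 24 h compound exposure at 37°C, 5% CO2 | Signal: Fluorescence imaging of beta-catenin antibody stain plus DAPI | Dosing: 5 µM primary, 0.02–20 µM confirmation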
WT yeast gro inh: growth inhibition of WT yeast, mitochondrial fusion screen; mitochondrial fusion phenotypic screen, WT strain; inhibition, % at 10 µM; 190,000 compounds, 2.1% hits; AID 1362; in the data active = inhibition above about 58%; tested in S. cerevisiae
Cl transport mod: modulators of human KCC2 chloride dependent transport. 190,000 compounds, 2.2% hits. KCC2 cells, thallium flux FluoZin-2 fluorescence. AID 1456. Q9H2X9. B-score of Tl+ flux slope (higher = more flux/activation; lower = inhibition) at 10 µM;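 active = thallium flux slope and its plate-corrected score both differing from the plate sample mean at a set confidence after two filtering rounds, in either direction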;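 also: slope of fluorescence scaled to starting intensity during 10 to 20 s after thallium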
Target sequence (Q9H2X9 whole entry, looked up): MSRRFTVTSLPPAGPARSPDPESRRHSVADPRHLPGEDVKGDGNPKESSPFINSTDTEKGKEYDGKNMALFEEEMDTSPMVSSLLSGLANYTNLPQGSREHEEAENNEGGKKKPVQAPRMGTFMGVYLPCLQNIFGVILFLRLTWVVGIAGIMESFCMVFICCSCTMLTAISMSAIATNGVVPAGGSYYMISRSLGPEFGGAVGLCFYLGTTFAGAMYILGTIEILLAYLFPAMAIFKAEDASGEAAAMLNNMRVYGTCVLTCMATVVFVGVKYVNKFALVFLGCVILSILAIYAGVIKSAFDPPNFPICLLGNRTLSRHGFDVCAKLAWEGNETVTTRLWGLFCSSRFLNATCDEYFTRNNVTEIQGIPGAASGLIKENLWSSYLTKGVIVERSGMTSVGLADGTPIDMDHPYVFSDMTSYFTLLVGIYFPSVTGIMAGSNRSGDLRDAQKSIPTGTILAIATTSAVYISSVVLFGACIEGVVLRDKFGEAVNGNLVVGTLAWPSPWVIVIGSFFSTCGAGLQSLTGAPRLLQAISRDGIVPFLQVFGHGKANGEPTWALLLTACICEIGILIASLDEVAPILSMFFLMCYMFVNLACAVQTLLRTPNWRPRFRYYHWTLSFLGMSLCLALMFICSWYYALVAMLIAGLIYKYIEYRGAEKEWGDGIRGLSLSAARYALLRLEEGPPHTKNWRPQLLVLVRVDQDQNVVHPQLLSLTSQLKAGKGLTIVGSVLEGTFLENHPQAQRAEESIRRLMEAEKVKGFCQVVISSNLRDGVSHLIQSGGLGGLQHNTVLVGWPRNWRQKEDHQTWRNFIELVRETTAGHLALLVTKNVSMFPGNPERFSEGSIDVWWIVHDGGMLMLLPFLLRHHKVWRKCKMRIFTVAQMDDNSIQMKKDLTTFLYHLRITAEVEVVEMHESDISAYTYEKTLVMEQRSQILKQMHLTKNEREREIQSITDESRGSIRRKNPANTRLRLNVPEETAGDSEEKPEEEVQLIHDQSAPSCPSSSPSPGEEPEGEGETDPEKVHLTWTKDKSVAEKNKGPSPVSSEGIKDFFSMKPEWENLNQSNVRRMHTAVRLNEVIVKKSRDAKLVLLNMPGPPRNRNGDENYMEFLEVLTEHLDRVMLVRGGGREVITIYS
MT stabilize HCS: microtubule stabilization, imaging screen; HeLa tubulin immunostaining HCS, 24 h; share of cells brighter than vehicle mean+2SD; % tubulin-high responders, % at 10 µM; 200,000 compounds, 0.83% hits; AID 2205;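 active = plate Z-score above 3 for both tubulin-high and condensed-nucleus cell shares, with cell loss under 80%, at 10 µM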;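 also: anti alpha tubulin signal scored within the nucleus-defined area of each cell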
Pf gametocyte: P. falciparum stage V gametocyte viability inhibition; 150,000 compounds, 0.065% hits; AID 743093; inhibition, % at 10.9 µM; P. falciparum stage V gametocytes, ATP luminescence, 24 h;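 active = inhibition above the mean plus 3 SD of compounds within the control limits, set per campaign, cut at about 38% in these data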;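 also: 0% = DMSO wells and 100% = medium only without gametocytes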
KCC2 secondary: confirmation of human KCC2 transport modulators; shares compounds with Cl transport mod; HEK293-KCC2, thallium flux, FluoZin2 fluorescence; stronger effect = higher value; normalised thallium flux (F/F0 slope) at 10 µM; 3,700 compounds, 15% hits; AID 1713;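 active = thallium flux slope above the same plate's solvent-only control mean plus 3 SD; inconclusive = the two replicate wells disagree; inactive = no significant difference from solvent-only control wells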
KCC2 bumet counter: bumetanide-insensitive thallium flux in KCC2 cells with ouabain, counter-screen; HEK293-KCC2 + bumetanide/ouabain, thallium flux FluoZin2; stronger effect = higher value; 3,700 compounds, 49% hits; normalized thallium flux at 10 µM; shares compounds with Cl transport mod;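 active = thallium entry rate above the same plate's blocked-transporter control wells by more than 3 SD; inconclusive = the two repeat wells disagree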;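 also: raw slope of fluorescence over initial fluorescence between 10 and 20 s after thallium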
KCC2 secondary2: confirmation of human KCC2 transport modulators; shares compounds with Cl transport mod; HEK293-KCC2, thallium flux FluoZin2 fluorescence; actives lie on both sides; F/F0 rise rate, 10–20 s post-thallium; normalized thallium flux at 10 µM; 3,700 compounds, 23% hits; AID 1715;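 active = thallium flux slope more than 3 SD above or below the plate's solvent-only control mean, mostly below; inconclusive = the two repeat wells disagreed; inactive = no significant shift from solvent-only controls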;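 also: raw slope with 0.1% DMSO as baseline and bumetanide as block control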
HEK293 Tl flux: counter-screen for KCC2 modulators: effect in parental HEK293 cells; thallium flux rate (normalised fluorescence) at 10 µM; thallium flux FluoZin2, ouabain; baseline-ratio fluorescence slope, 10–20 s after thallium; 3,700 compounds, 46% hits; shares compounds with Cl transport mod; AID 1716;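 active = thallium flux rate significantly above the same plate's solvent-only control wells, beyond their mean plus 3 SD; inconclusive = the two replicate wells gave conflicting results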
KCC2 retest ouab: KCC2 (human) modulation, ouabain retest. raw Tl+ flux slope (below DMSO = inhibition, above = activation) at 10 µM. 3,700 compounds, 48% hits. shares compounds with Cl transport mod. HEK293-KCC2, thallium flux FluoZin2 fluorescence; bidirectional: low = inhibitor, high = activator;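 active = thallium flux slope beyond 3 SD from same-plate DMSO control mean in most replicates, usually higher, sometimes lower; inconclusive = repeat tests gave conflicting results; inactive = no significant difference from controls in most replicates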;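 also: slope of initial-normalized fluorescence between seconds 10 and 20 after thallium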
HEK counter2: parental HEK flux effect, counter-screen 2. shares compounds with Cl transport mod. HEK293 parental, thallium flux FluoZin-2 fluorescence slope. thallium flux slope at 10 µM. 3,700 compounds, 33% hits. AID 1718;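 active = thallium flux slope above the same plate's solvent-control mean plus 3 SD in both duplicate wells; inconclusive = duplicate wells that disagreed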;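 also: run without ouabain in cells lacking the KCC2 cotransporter; slope of fluorescence scaled to its starting value between 10 and 20 s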
* = called active by the depositor. In the library only some 4% were active in any assay of this set; here they are far more common.

Screening O=C(c1ccc(Cl)cc1)c1cnc2ccccn12 returned WT yeast gro inh -12, Cl transport mod -3.4*, MT stabilize HCS 1, KCC2 secondary 0.007, KCC2 bumet counter 0.0046, KCC2 secondary2 0.03, HEK293 Tl flux 0.008, KCC2 retest ouab 0.018 and HEK counter2 0.01.
`CCCCc1n[nH]c(=S)n1Cc1ccc(Cl)cc1` gave bCat nuc transl 0, WT yeast gro inh 45, Cl transport mod 4.2*, MT stabilize HCS 3, Pf gametocyte 27, KCC2 secondary 0.0088, KCC2 bumet counter 0.017*, KCC2 secondary2 0.034, HEK293 Tl flux 0.0094*, KCC2 retest ouab 0.022 and HEK counter2 0.011.
c1ccc2[nH]c(-c3cnco3)cc2c1 was read as Pf gametocyte 12.
For O=C(O)c1cc(-c2cccc(Cl)c2)nc2nc(N3CCCCC3)sc12 the results were bCat nuc transl 0, WT yeast gro inh 21, Cl transport mod -4.2*, MT stabilize HCS 2, KCC2 secondary 0.009, KCC2 bumet counter 0.0058, KCC2 secondary2 0.034, HEK293 Tl flux 0.0075, KCC2 retest ouab 0.017* and HEK counter2 0.01.
For CN(C)C(=S)NC(=O)C12CC3CC(C)(CC(C)(C3)C1)C2 the results were bCat nuc transl 1, Cl transport mod 17*, Pf gametocyte -10, KCC2 secondary inconclusive, KCC2 bumet counter 0.039*, KCC2 secondary2 0.034, HEK293 Tl flux 0.016*, KCC2 retest ouab 0.025* and HEK counter2 0.02*.
Screening COc1ccc(C(=O)C(CN2CCOCC2)c2ccccc2)cc1 (stereo not given) returned WT yeast gro inh 33, Cl transport mod 0.16 and MT stabilize HCS 4.
Screening CN(C)CC#Cc1cncc(C(=O)NNC(=O)Nc2ccc(Cl)cc2)c1 returned bCat nuc transl -2 and Pf gametocyte 20.
Screening O=C(c1coc2ccccc2c1=O)N1CCN(c2cccc(C(F)(F)F)c2)CC1 returned bCat nuc transl 0, WT yeast gro inh 12, Cl transport mod -4*, MT stabilize HCS 5, Pf gametocyte 11, KCC2 secondary 0.011, KCC2 bumet counter 0.0075, KCC2 secondary2 0.033, HEK293 Tl flux 0.0074, KCC2 retest ouab 0.022 and HEK counter2 0.01.
COC(=O)c1ccc(NC(=S)NC(=O)c2c(-c3ccccc3)noc2C)cc1 was read as bCat nuc transl -5, Cl transport mod 17*, Pf gametocyte 0, KCC2 secondary 0.012, KCC2 bumet counter 0.023*, KCC2 secondary2 0.036, HEK293 Tl flux inconclusive, KCC2 retest ouab 0.049* and HEK counter2 0.012.
O=C(Nc1ccc2c(c1)OCCO2)c1ccccc1F was read as bCat nuc transl -1, WT yeast gro inh 2, MT stabilize HCS 5 and Pf gametocyte 30.
Screening CCCCCCN1C(=O)C(O)=C(C(C)=O)C1c1ccc(Cl)cc1 (stereo not given) returned bCat nuc transl 4, WT yeast gro inh -5, Cl transport mod -3.3*, MT stabilize HCS 4, Pf gametocyte 4, KCC2 secondary 0.0093, KCC2 bumet counter inconclusive, KCC2 secondary2 0.03, HEK293 Tl flux 0.0082, KCC2 retest ouab 0.014* and HEK counter2 0.011.
`Cn1cc(C=O)c2ccccc21` gave bCat nuc transl 0, WT yeast gro inh 28, Cl transport mod -0.88 and MT stabilize HCS 2.
`Cc1ccc(C)c(NC(=S)NNC(=O)c2csc(C)c2C)c1` gave bCat nuc transl 0, WT yeast gro inh -3, Cl transport mod 11*, MT stabilize HCS 1, Pf gametocyte 9, KCC2 secondary 0.016*, KCC2 bumet counter 0.041*, KCC2 secondary2 0.038, HEK293 Tl flux 0.04*, KCC2 retest ouab 0.042* and HEK counter2 0.015*.
For O=C(NC(=S)Nc1ccc(Cc2ccncc2)cc1)c1ccc(F)cc1 the results were bCat nuc transl -2, WT yeast gro inh 2, Cl transport mod -0.27, MT stabilize HCS 3 and Pf gametocyte -36.
CC(=O)c1sc(NC(=O)c2c(F)cccc2F)nc1C was read as bCat nuc transl -2, WT yeast gro inh -4, Cl transport mod -0.35, MT stabilize HCS 1 and Pf gametocyte -4.
Screening COc1ccc(OCC(=O)NNC(=O)c2cccc(S(=O)(=O)N(C)C)c2)cc1 returned bCat nuc transl -1, WT yeast gro inh -10, Cl transport mod 1.4, MT stabilize HCS 8 and Pf gametocyte -7.
S=c1[nH]nc(Cc2c[nH]c3ccccc23)o1 was read as bCat nuc transl -2, WT yeast gro inh -11, Cl transport mod -5.5*, MT stabilize HCS 3, KCC2 secondary 0.0083, KCC2 bumet counter 0.0057, KCC2 secondary2 0.023*, HEK293 Tl flux 0.0068, KCC2 retest ouab 0.011* and HEK counter2 0.0094.
COc1cc2c(cc1OC)C(c1cccs1)N(C(=S)NC(C)C)CC2 (stereo not given) was read as bCat nuc transl -6, WT yeast gro inh 7, Cl transport mod -2.3, MT stabilize HCS 3 and Pf gametocyte -11.
COc1ccc(CNC(=O)c2csnn2)cc1 was read as bCat nuc transl -1, WT yeast gro inh -1 and MT stabilize HCS 4.
`CC(C)COC(=S)Nc1ccccc1` gave WT yeast gro inh 5, Cl transport mod 9.3*, MT stabilize HCS 3, KCC2 secondary 0.0056, KCC2 bumet counter 0.01*, KCC2 secondary2 0.031, HEK293 Tl flux 0.01*, KCC2 retest ouab inconclusive and HEK counter2 inconclusive.
O=C1Nc2ccc(F)cc2C12Nc1ccccc1-c1nnc(SCc3ccccc3)nc1O2 (stereo not given) was read as WT yeast gro inh 13 and MT stabilize HCS 5.
